In ChEMBL document CHEMBL1123589, “Phenylpiperazine-based radiopharmaceuticals for brain imaging. 3. Synthesis and evaluation of radioiodinated 1-alkyl-4-phenylpiperazines” (J Med Chem, 1987):
Where “and” joins values, the source holds several entries; their conditions need not be identical. Identical values can stand only once.

How the values were obtained:
Conditions in all cases: in vivo
Canis familiaris [1] = test: The biodistribution of the [131I]-labeled compound in dog (mass= 5.7 kg), 2 hr after intravenous injection was evaluated in cortex; type: ADME, organism-based, Canis lupus familiaris
In short: (§1)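 One female dog (5.7 kg) premedicated im with acepromazine maleate, then anesthetized iv with sodium nembutal/saline (1:1). Given 1.0 mCi iv of ¹³¹I-labeled agent. Killed 2 h post-dose with iv nembutal. Tissues excised, weighed and counted; blood, fat and muscle masses estimated as 7.5%, 27.5% and 40% of body weight. Expressed as % ID/organ and % ID·kg/g.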

Canis familiaris [2] = test: The biodistribution of the [131I]-labeled compound in dog (mass= 5.7 kg), 2 hr after intravenous injection was evaluated in cortex (ID.kg/g); type: ADME, organism-based, Canis lupus familiaris; in short: as §1
Canis familiaris [3] = test: The biodistribution of the [131I]-labeled compound in dog (mass= 5.7 kg), 2 hr after intravenous injection was evaluated in fat (ID.kg/g); type: ADME, organism-based, Canis lupus familiaris, Adipose tissue; in short: as §1
Rattus norvegicus [4] = test: The biodistribution of the [125I]-labeled compound in rats after intravenous injection was evaluated in adrenal at 4.00 hrs; value ranges from 0.81-1.19 (ID.kg/g); type: ADME, organism-based
In short: (§2)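 Male Sprague-Dawley rats (250–300 g) under ether anesthesia were given an iv injection of no-carrier-added 125I-labelled agent (10–15 μCi in 0.1 mL saline). The agent was iodinated with chloramine-T in acetate buffer and purified by C-18 HPLC. Groups of N = 3 were killed at 0.25, 1 and 4 h. Blood and tissues were weighed and γ-counted. Values are % ID·kg/g, mean (range).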

Rattus norvegicus [5] = test: The biodistribution of the [125I]-labeled compound in rats after intravenous injection was evaluated in thyroid at 1.00 hrs; value ranges from 1.69-2.41 (ID.kg/g); type: ADME, organism-based, Thyroid gland
In short: (§3)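 Male Sprague-Dawley rats (250–300 g) under ether anesthesia given iv 0.1 mL saline containing 10–15 μCi of NCA ¹²⁵I-labeled agent (chloramine-T iodination, HPLC-purified). Groups of 3 killed at 0.25, 1 and 4 h. Blood and tissues excised, weighed and γ-counted. Values are mean (range) of % injected dose × body mass (kg) per gram of tissue.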

Rattus norvegicus [6] = test: The biodistribution of the [125I]-labeled compound in rats after intravenous injection was evaluated in heart at 0.25 hrs; value ranges from 0.26-0.32 (ID.kg/g); type: ADME, organism-based; in short: as §2
Rattus norvegicus [7] = test: The biodistribution of the [125I]-labeled compound in rats after intravenous injection was evaluated in lung at 4.00 hrs; value ranges from 0.45-0.67 (ID.kg/g); type: ADME, organism-based
In short: (§4)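 Male Sprague-Dawley rats (250–300 g), under ether anesthesia, given 10–15 μCi of the NCA ¹²⁵I-labeled agent iv in 0.1 mL saline. Groups of N = 3 were killed at 0.25, 1 or 4 h. Blood and tissues were removed, weighed and counted in a γ-well scintillation counter. Values are mean % ID·kg/g (range).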

Rattus norvegicus [8] = test: The biodistribution of the [125I]-labeled compound in rats after intravenous injection was evaluated in muscle at 0.25 hrs (ID.kg/g); type: ADME, organism-based, Muscle tissue; in short: as §3
Canis familiaris [9] = test: The biodistribution of the [131I]-labeled compound in dog (mass= 5.7 kg), 2 hr after intravenous injection was evaluated in heart (ID.kg/g); type: ADME, organism-based, Canis lupus familiaris; in short: as §1
Canis familiaris [10] = test: The biodistribution of the [131I]-labeled compound in dog (mass= 5.7 kg), 2 hr after intravenous injection was evaluated in liver (ID.kg/g); type: ADME, organism-based, Canis lupus familiaris; in short: as §1
Canis familiaris [11] = test: The biodistribution of the [131I]-labeled compound in dog (mass= 5.7 kg), 2 hr after intravenous injection was evaluated in lung (ID.kg/g); type: ADME, organism-based, Canis lupus familiaris; in short: as §1
Canis familiaris [12] = test: The biodistribution of the [131I]-labeled compound in dog (mass= 5.7 kg), 2 hr after intravenous injection was evaluated in thyroid (ID.kg/g); type: ADME, organism-based, Canis lupus familiaris, Thyroid gland; in short: as §1
Rattus norvegicus [13] = test: The biodistribution of the [125I]-labeled compound in rats after intravenous injection was evaluated in thyroid at 4.00 hrs; value ranges from 4.85-5.46 (ID.kg/g); type: ADME, organism-based, Thyroid gland; in short: as §3
Rattus norvegicus [14] = test: The biodistribution of the [125I]-labeled compound in rats after intravenous injection was evaluated in thyroid at 0.25 hrs; value ranges from 3.39-4.05 (ID.kg/g); type: ADME, organism-based, Thyroid gland; in short: as §3
Rattus norvegicus [15] = test: The biodistribution of the [125I]-labeled compound in rats after intravenous injection was evaluated in brain at 4.00 hrs; value ranges from 0.25-0.41 (ID.kg/g); type: ADME, organism-based; in short: as §2
Rattus norvegicus [16] = test: The biodistribution of the [125I]-labeled compound in rats after intravenous injection was evaluated in fat at 0.25 hr; value ranges from 0.03-0.05 (ID.kg/g); type: ADME, organism-based, Adipose tissue; in short: as §2
Rattus norvegicus [17] = test: The biodistribution of the [125I]-labeled compound in rats after intravenous injection was evaluated in fat at 1.00 hrs (ID.kg/g); type: ADME, organism-based, Adipose tissue; in short: as §2
Rattus norvegicus [18] = test: The biodistribution of the [125I]-labeled compound in rats after intravenous injection was evaluated in brain at 0.25 hrs; value ranges from 0.32-0.38 (ID.kg/g); type: ADME, organism-based; in short: as §2
Rattus norvegicus [19] = test: The biodistribution of the [125I]-labeled compound in rats after intravenous injection was evaluated in brain at 1.00 hrs (ID.kg/g); type: ADME, organism-based; in short: as §2
Rattus norvegicus [20] = test: The biodistribution of the [125I]-labeled compound in rats after intravenous injection was evaluated in kidney at 1.00 hrs; value ranges from 0.52-0.61 (ID.kg/g); type: ADME, organism-based; in short: as §4
Rattus norvegicus [21] = test: The biodistribution of the [125I]-labeled compound in rats after intravenous injection was evaluated in kidney at 4.00 hrs; value ranges from 0.32-0.42 (ID.kg/g); type: ADME, organism-based; in short: as §4
Rattus norvegicus [22] = test: The biodistribution of the [125I]-labeled compound in rats after intravenous injection was evaluated in liver at 0.25 hr; value ranges from 0.27-0.39 (ID.kg/g); type: ADME, organism-based; in short: as §4
Rattus norvegicus [23] = test: The biodistribution of the [125I]-labeled compound in rats after intravenous injection was evaluated in liver at 4.00 hrs; value ranges from 0.40-0.52 (ID.kg/g); type: ADME, organism-based; in short: as §4
Rattus norvegicus [24] = test: The biodistribution of the [125I]-labeled compound in rats after intravenous injection was evaluated in lung at 1.00 hrs; value ranges from 1.20-1.42( ID.kg/g); type: ADME, organism-based; in short: as §4
Rattus norvegicus [25] = test: The biodistribution of the [125I]-labeled compound in rats after intravenous injection was evaluated in kidney at 0.25 hr; value ranges from 0.48-0.58 (ID.kg/g); type: ADME, organism-based; in short: as §4
Canis familiaris [26] = test: The biodistribution of the [131I]-labeled compound in dog (mass= 5.7 kg), 2 hr after intravenous injection was evaluated in adrenal (ID.kg/g); type: ADME, organism-based, Canis lupus familiaris; in short: as §1
Canis familiaris [27] = test: The biodistribution of the [131I]-labeled compound in dog (mass= 5.7 kg), 2 hr after intravenous injection was evaluated in cerebellum; type: ADME, organism-based, Canis lupus familiaris; in short: as §1
Rattus norvegicus [28] = test: The biodistribution of the [125I]-labeled compound in rats after intravenous injection was evaluated in adrenal at 0.25 hrs; value ranges from 1.43-1.71 (ID.kg/g); type: ADME, organism-based; in short: as §2
Rattus norvegicus [29] = test: The biodistribution of the [125I]-labeled compound in rats after intravenous injection was evaluated in muscle at 1.00 hrs (ID.kg/g); type: ADME, organism-based, Muscle tissue; in short: as §3
Rattus norvegicus [30] = test: The biodistribution of the [125I]-labeled compound in rats after intravenous injection was evaluated in liver at 1.00 hrs; value ranges from 0.19-0.24 (ID.kg/g); type: ADME, organism-based; in short: as §4

CCCCN1CCN(c2ccc(I)cc2)CC1
Biodistribution (Canis familiaris [1]): 0.1%
Biodistribution (Canis familiaris [2]): 0.171%
Biodistribution (Canis familiaris [3]): 9.41% and 0.034%
Biodistribution (Rattus norvegicus [4]): 1.19%
Biodistribution (Rattus norvegicus [5]): 2.41%
Biodistribution (Rattus norvegicus [6]): 0.32%
Biodistribution (Rattus norvegicus [7]): 0.67%
Biodistribution (Rattus norvegicus [8]): 0.03 % ID·kg/g
Biodistribution (Canis familiaris [9]): 0.85%
Biodistribution (Canis familiaris [10]): 6.68% and 1.88%
Biodistribution (Canis familiaris [11]): 1.287% and 0.143%
Biodistribution (Canis familiaris [12]): 0.032% and 0.342%
Biodistribution (Rattus norvegicus [13]): 5.46%
Biodistribution (Rattus norvegicus [14]): 4.05%
Biodistribution (Rattus norvegicus [15]): 0.41%
Biodistribution (Rattus norvegicus [16]): 0.05%
Biodistribution (Rattus norvegicus [17]): 0.01 % ID·kg/g
Biodistribution (Rattus norvegicus [18]): 0.38%
Biodistribution (Rattus norvegicus [19]): 0.28%
Biodistribution (Rattus norvegicus [20]): 0.61%
Biodistribution (Rattus norvegicus [21]): 0.42%
Biodistribution (Rattus norvegicus [22]): 0.39%
Biodistribution (Rattus norvegicus [23]): 0.52%
Biodistribution (Rattus norvegicus [24]): 1.42%
Biodistribution (Rattus norvegicus [25]): 0.58%
Biodistribution (Canis familiaris [26]): 0.121% and 0.633%
Biodistribution (Canis familiaris [27]): 1.571%
Biodistribution (Rattus norvegicus [28]): 1.71%
Biodistribution (Rattus norvegicus [29]): 0.04 %ID·kg/g
Biodistribution (Rattus norvegicus [30]): 0.24%
